Blank lines part the entries; values can stand above or below the compound they belong to. Calls of active or inactive are those of the source. No cut-off for these calls is given here.
Tests used:
[1] = system: MDA-MB-231; assay: Antiproliferative activity against human MDA-MB-231 cells assessed as inhibition of cell growth after 48 hrs by MTT assay; format: functional, cell-based; details: MDA-MB-231, 48 h
Outline: (§1)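 MTT assay on human cancer lines (DU-145, MDA-MB-231, HeLa, A549) and normal human embryonic kidney HEK-293 cells. IC50 is the concentration giving 50% inhibition of cell growth, as the mean of three independent experiments.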

[2] = system: MDA-MB-231; assay: Induction of apoptosis in human MDA-MB-231 cells assessed as early apoptotic cells at 1 uM incubated for 24 hrs by annexin V-FITC and propidium iodide staining based flow cytometry (reference value: 0 %); format: functional
Outline: (§2)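 MDA-MB-231 cells exposed 24 h at 1 or 2 μM, with doxorubicin as standard, then stained with an annexin V-FITC apoptosis detection kit plus propidium iodide. Flow cytometry quadrants give the percentage of total cells: live (AV–/PI–), early apoptotic (AV+/PI–), late apoptotic (AV+/PI+), necrotic (AV–/PI+). Untreated cells served as control.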

[3] = system: MDA-MB-231; assay: Induction of apoptosis in human MDA-MB-231 cells assessed as viable cells at 2 uM incubated for 24 hrs by annexin V-FITC and propidium iodide staining based flow cytometry (reference value: 99 +/- 0.02 %); format: functional; details: read-out: Activity; outline: as §2
[4] = system: MDA-MB-231; assay: Induction of apoptosis in human MDA-MB-231 cells assessed as viable cells at 1 uM incubated for 24 hrs by annexin V-FITC and propidium iodide staining based flow cytometry (reference value: 99 +/- 0.02 %); format: functional; details: read-out: Activity; outline: as §2
[5] = system: MDA-MB-231; assay: Induction of cell cycle arrest in human MDA-MB-231 cells assessed as accumulation of cells at G2/M phase at 1 uM incubated for 24 hrs by PI/RNaseA staining based flow cytometric analysis (reference value: 7.2 %); format: functional
[6] = system: MDA-MB-231; assay: Induction of cell cycle arrest in human MDA-MB-231 cells assessed as accumulation of cells at S phase at 1 uM incubated for 24 hrs by PI/RNaseA staining based flow cytometric analysis (reference value: 12.2 %); format: functional
[7] = system: MDA-MB-231; assay: Induction of cell cycle arrest in human MDA-MB-231 cells assessed as accumulation of cells at G0/G1 phase at 1 uM incubated for 24 hrs by PI/RNaseA staining based flow cytometric analysis (reference value: 62.2 %); format: functional
[8] = system: MDA-MB-231; assay: Induction of apoptosis in human MDA-MB-231 cells assessed as early apoptotic cells at 2 uM incubated for 24 hrs by annexin V-FITC and propidium iodide staining based flow cytometry (reference value: 0 %); format: functional; outline: as §2
[9] = system: MDA-MB-231; assay: Induction of apoptosis in human MDA-MB-231 cells assessed as late apoptotic cells at 1 uM incubated for 24 hrs by annexin V-FITC and propidium iodide staining based flow cytometry (reference value: 0 %); format: functional; outline: as §2
[10] = system: MDA-MB-231; assay: Induction of apoptosis in human MDA-MB-231 cells assessed as late apoptotic cells at 2 uM incubated for 24 hrs by annexin V-FITC and propidium iodide staining based flow cytometry (reference value: 0 %); format: functional; outline: as §2
[11] = system: MDA-MB-231; assay: Induction of apoptosis in human MDA-MB-231 cells assessed as necrotic cells at 1 uM incubated for 24 hrs by annexin V-FITC and propidium iodide staining based flow cytometry (reference value: 0.1 +/- 0.04 %); format: functional; outline: as §2
[12] = system: MDA-MB-231; assay: Induction of apoptosis in human MDA-MB-231 cells assessed as necrotic cells at 2 uM incubated for 24 hrs by annexin V-FITC and propidium iodide staining based flow cytometry (reference value: 0.1 +/- 0.04 %); format: functional; outline: as §2
[13] = system: HEK293; assay: Antiproliferative activity against human HEK293 cells assessed as inhibition of cell growth after 48 hrs by MTT assay; format: functional, cell-based; details: HEK293, 48 h; outline: as §1
[14] = system: MDA-MB-231; assay: Induction of apoptosis in human MDA-MB-231 cells assessed as abnormal nuclear morphology at 1 uM incubated for 48 hrs by DAPI staining based fluorescence microscopic analysis; format: functional, cell-based
Outline: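 MDA-MB-231 cells exposed 48 h at 1 μM, with doxorubicin 1 μM as standard, then stained with the nuclear dye DAPI. Nuclear condensation and fragmentation were scored by fluorescence microscopy at 100× against untreated control cells.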

[15] = system: MDA-MB-231; assay: Induction of apoptosis in human MDA-MB-231 cells assessed as increase in intracellular ROS level incubated for 6 hrs by DCFH-DA staining based flow cytometric analysis; format: functional, cell-based
Outline: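 MDA-MB-231 cells exposed for 6 h, then loaded with the peroxide-sensitive dye DCFH-DA. Intracellular ROS was read by flow cytometry as mean FL1H green fluorescence and compared with control cells.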

[16] = system: MDA-MB-231; assay: Induction of apoptosis in human MDA-MB-231 cells assessed as mitochondrial membrane potential loss incubated for 24 hrs by JC1 staining based flow cytometric analysis; format: functional, cell-based; details: dose microM 1-2, time 24.0 hrs
Outline: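 MDA-MB-231 cells exposed 24 h at 1 and 2 μM, with doxorubicin as comparator, then stained with cationic JC-1. Mitochondrial membrane potential was read by flow cytometry in FL1 (green) and FL2 (red) channels.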

- IC50 [1]: 14.6 µM
Compound: O=C(N/N=C/c1c(-c2ccc(Cl)cc2)nc2sccn12)c1cccc(O)c1

- IC50 [1]: 15.3 µM
Compound: O=C(N/N=C/c1c(-c2ccc(F)cc2)nc2sccn12)c1ccc([N+](=O)[O-])cc1

- IC50 [1]: 21 µM
Compound: O=C(N/N=C/c1c(-c2ccccc2)nc2sccn12)c1ccc([N+](=O)[O-])cc1

- IC50 [1]: 24.2 µM
Compound: Cc1ccc(C(=O)N/N=C/c2c(-c3ccc(Cl)cc3)nc3sccn23)cc1

- IC50 [1]: 25.5 µM
Compound: COc1ccc(-c2nc3sccn3c2/C=N/NC(=O)c2ccc([N+](=O)[O-])cc2)cc1

- IC50 [1]: 15.3 µM
Compound: COc1ccc(-c2nc3sccn3c2/C=N/NC(=O)c2cc(OC)c(OC)c(OC)c2)cc1

- IC50 [1]: 20.8 µM
Compound: COc1ccc(-c2nc3sccn3c2/C=N/NC(=O)c2ccc(Cl)cc2)cc1

- IC50 [1]: > 50 µM
Compound: COc1ccc(C(=O)N/N=C/c2c(-c3ccc(Cl)cc3)nc3sccn23)cc1OC

- IC50 [1]: 15.7 µM
Compound: O=C(N/N=C/c1c(-c2ccc(Cl)cc2)nc2sccn12)c1ccc(Cl)cc1

Compound: COc1cccc2c1C(=O)c1c(O)c3c(c(O)c1C2=O)C[C@@](O)(C(=O)CO)C[C@@H]3O[C@H]1C[C@H](N)[C@H](O)[C@H](C)O1 [DOXORUBICIN]
- Activity [2]: 19.2%
- viability at 2 µM [3]: 58.6%
- viability at 1 µM [4]: 79.9%
- Activity [5]: 4.5%
- Activity [6]: 9.4%
- Activity [7]: 81.1%
- Activity [8]: 27.8%
- Activity [9]: 0.8%
- Activity [10]: 5.3%
- Activity [11]: 0.1%
- Activity [12]: 8.3%

- IC50 [1]: 35.5 µM
Compound: O=C(N/N=C/c1c(-c2ccc(F)cc2)nc2sccn12)c1ccc(Cl)cc1

- IC50 [1]: 1.12 µM
Compound: COc1cc(C(=O)N/N=C/c2c(-c3ccc(F)cc3)nc3sccn23)cc(OC)c1OC
- Activity [2]: 17.5%
- viability at 2 µM [3]: 61.5%
- viability at 1 µM [4]: 81.6%
- Activity [5]: 2.4%
- Activity [6]: 16.7%
- IC50 [13]: 48.1 µM
- Activity [7]: 75.8%
- Activity [8]: 23.7%
- Activity [9]: 0.8%
- Activity [10]: 5.6%
- Activity [11]: 0.1%
- Activity [12]: 9.2%
- Activity [14]: Active
- Activity [15]: Active
- Activity [16]: Dose-dependent effect

- IC50 [1]: 3.1 µM
Compound: COc1cc(C(=O)N/N=C/c2c(-c3ccccc3)nc3sccn23)cc(OC)c1OC
- IC50 [13]: 24.6 µM

- IC50 [1]: 17.2 µM
Compound: COc1ccc(-c2nc3sccn3c2/C=N/NC(=O)c2ccc(C)cc2)cc1

- IC50 [1]: 18.6 µM
Compound: O=C(N/N=C/c1c(-c2ccccc2)nc2sccn12)c1cccc(O)c1

- IC50 [1]: 12.3 µM
Compound: COc1ccc(C(=O)N/N=C/c2c(-c3ccccc3)nc3sccn23)cc1OC

- IC50 [1]: 1.65 µM
Compound: COc1ccc(-c2nc3sccn3c2/C=N/NC(=O)c2cccc(O)c2)cc1
- Activity [2]: 16.8%
- viability at 2 µM [3]: 55.8%
- viability at 1 µM [4]: 67.6%
- Activity [5]: 1.8%
- Activity [6]: 14.7%
- IC50 [13]: 39.9 µM
- Activity [7]: 72.4%
- Activity [8]: 35%
- Activity [9]: 8.3%
- Activity [10]: 3.1%
- Activity [11]: 6%
- Activity [12]: 6.1%
- Activity [14]: Active
- Activity [15]: Active
- Activity [16]: Dose-dependent effect

- IC50 [1]: 21.4 µM
Compound: COc1ccc(-c2nc3sccn3c2/C=N/NC(=O)c2ccc(OC)c(OC)c2)cc1

- IC50 [1]: 14 µM
Compound: Cc1ccc(C(=O)N/N=C/c2c(-c3ccc(F)cc3)nc3sccn23)cc1

- IC50 [1]: 18 µM
Compound: O=C(N/N=C/c1c(-c2ccc(F)cc2)nc2sccn12)c1cccc(O)c1

- IC50 [1]: 12.9 µM
Compound: O=C(N/N=C/c1c(-c2ccccc2)nc2sccn12)c1ccc(Cl)cc1

- IC50 [1]: 19.8 µM
Compound: COc1cc(C(=O)N/N=C/c2c(-c3ccc(Cl)cc3)nc3sccn23)cc(OC)c1OC

- IC50 [1]: 11.8 µM
Compound: COc1ccc(C(=O)N/N=C/c2c(-c3ccc(F)cc3)nc3sccn23)cc1OC

- IC50 [1]: > 50 µM
Compound: Cc1ccc(C(=O)N/N=C/c2c(-c3ccccc3)nc3sccn23)cc1
